{"source": "ChEMBL document CHEMBL4354843", "about": "“Structure-Based Design of a Potent and Selective Covalent Inhibitor for SRC Kinase That Targets a P-Loop Cysteine” (J Med Chem, 2020)", "key": {"[1]": {"target": "Activin receptor type-2B (Homo sapiens) (UniProt Q13705)", "assay": "Binding affinity to wild-type human ACVR2B (H169 to D504 residues) expressed in bacterial expression system assessed as residual binding level at 1 uM by Kinomescan method relative to control", "method_in_brief": "(§1)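 Active-site-directed KinomeScan competition binding panel covering 468 kinases, compound tested at 1 μM. Each readout is the kinase signal remaining with compound, expressed as a percentage of the DMSO control. […]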"}, "[2]": {"target": "Ephrin type-A receptor 5 (Homo sapiens) (UniProt P54756)", "assay": "Binding affinity to wild-type human partial length EPHA5 (T627 to V930 residues) expressed in bacterial expression system assessed as residual binding level at 1 uM by Kinomescan method relative to control", "method_in_brief": "(§2)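 Active-site-directed competition binding panel of 468 kinases (KinomeScan), compound at 1 μM. The read-out is kinase remaining bound, given as a percentage of the DMSO control. […]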"}, "[3]": {"target": "Homeodomain-interacting protein kinase 1 (Homo sapiens) (UniProt Q86Z02)", "assay": "Binding affinity to wild-type human partial length HIPK1 (M146 to I555 residues) expressed in mammalian expression system assessed as residual binding level at 1 uM by Kinomescan method relative to control"}, "[4]": {"tested_on": "Tyrosine-protein kinase ABL1 (Homo sapiens), P00519 [Q252H]", "assay": "Binding affinity to human phosphorylated ABL1 Q252H mutant expressed in mammalian expression system assessed as residual binding level at 1 uM by Kinomescan method relative to control", "method_in_brief": "as §1"}, "[5]": {"target": "RAC-beta serine/threonine-protein kinase (Homo sapiens) (UniProt P31751)", "assay": "Binding affinity to wild-type human partial length AKT2 expressed in bacterial expression system assessed as residual binding level at 1 uM by Kinomescan method relative to control"}, "[6]": {"target": "Serine/threonine-protein kinase N2 (Homo sapiens) (UniProt Q16513)", "assay": "Binding affinity to wild-type human partial length PKN2 (E634 to C984 residues) expressed in bacterial expression system assessed as residual binding level at 1 uM by Kinomescan method relative to control"}, "[7]": {"target": "Dual specificity mitogen-activated protein kinase kinase 6 (Homo sapiens) (UniProt P52564)", "assay": "Binding affinity to wild-type human partial length MEK6 (K36 to D334 residues) expressed in bacterial expression system assessed as residual binding level at 1 uM by Kinomescan method relative to control", "method_in_brief": "as §2"}, "[8]": {"tested_on": "Epidermal growth factor receptor (Homo sapiens), P00533 [L858R]", "assay": "Binding affinity to human partial length EGFR L858R mutant (R669 to V1011 residues) expressed in bacterial expression system assessed as residual binding level at 1 uM by Kinomescan method relative to control", "method_in_brief": "(§3)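 KinomeScan active site-directed competition binding panel (468 kinases), compound tested at 1 μM. Result expressed as remaining kinase signal versus DMSO control (percent of control).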"}, "[9]": {"target": "Serine/threonine-protein kinase MRCK alpha (Homo sapiens) (UniProt Q5VT25)", "assay": "Binding affinity to wild-type human partial length MRCKA (L57 to V418 residues) expressed in bacterial expression system assessed as residual binding level at 1 uM by Kinomescan method relative to control"}, "[10]": {"target": "G protein-coupled receptor kinase 3 (Homo sapiens) (UniProt P35626)", "assay": "Binding affinity to wild-type human full length GRK3 (M1 to L688 residues) expressed in mammalian expression system assessed as residual binding level at 1 uM by Kinomescan method relative to control", "method_in_brief": "as §1"}, "[11]": {"target": "Serine/threonine-protein kinase Nek9 (Homo sapiens) (UniProt Q8TD19)", "sequence (Q8TD19 whole entry, the tested form may be a part)": "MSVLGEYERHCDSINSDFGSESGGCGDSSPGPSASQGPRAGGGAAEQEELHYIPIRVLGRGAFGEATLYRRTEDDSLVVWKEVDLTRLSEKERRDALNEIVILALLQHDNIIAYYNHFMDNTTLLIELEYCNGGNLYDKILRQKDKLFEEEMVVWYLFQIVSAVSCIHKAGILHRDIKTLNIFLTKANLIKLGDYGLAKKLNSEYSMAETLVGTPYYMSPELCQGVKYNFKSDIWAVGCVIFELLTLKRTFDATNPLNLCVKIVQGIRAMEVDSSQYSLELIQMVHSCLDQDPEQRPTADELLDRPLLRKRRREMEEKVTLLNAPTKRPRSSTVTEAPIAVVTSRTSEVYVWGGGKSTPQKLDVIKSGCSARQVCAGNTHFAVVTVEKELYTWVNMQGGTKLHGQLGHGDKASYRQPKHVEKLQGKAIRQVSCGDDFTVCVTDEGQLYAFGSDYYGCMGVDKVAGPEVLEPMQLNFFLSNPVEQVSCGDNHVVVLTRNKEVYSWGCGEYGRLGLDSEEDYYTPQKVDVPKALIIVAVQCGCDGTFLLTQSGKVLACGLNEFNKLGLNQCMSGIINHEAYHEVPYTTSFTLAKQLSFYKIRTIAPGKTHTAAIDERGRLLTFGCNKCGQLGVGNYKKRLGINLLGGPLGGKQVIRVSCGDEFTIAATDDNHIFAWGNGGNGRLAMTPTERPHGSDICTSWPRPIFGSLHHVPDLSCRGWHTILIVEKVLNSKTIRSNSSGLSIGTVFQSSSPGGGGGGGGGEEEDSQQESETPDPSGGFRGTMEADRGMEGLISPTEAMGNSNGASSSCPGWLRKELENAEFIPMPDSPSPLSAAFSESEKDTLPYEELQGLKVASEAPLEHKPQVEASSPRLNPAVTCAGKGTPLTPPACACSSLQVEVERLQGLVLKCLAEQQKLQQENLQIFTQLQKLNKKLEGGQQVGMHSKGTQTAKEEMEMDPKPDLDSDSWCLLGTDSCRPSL", "assay": "Binding affinity to wild-type human partial length NEK9 (P32 to R328 residues) expressed in bacterial expression system assessed as residual binding level at 1 uM by Kinomescan method relative to control"}, "[12]": {"target": "Fibroblast growth factor receptor 1 (Homo sapiens, UniProt P11362)", "assay": "Inhibition of recombinant human His-tagged FGFR1 (308 to 731 residues) expressed in baculovirus expression system using tyrosine-4 peptide as substrate incubated for 1 hr by Z'-LYTE assay"}, "[13]": {"target": "Mitogen-activated protein kinase kinase kinase 1 (Homo sapiens) (UniProt Q13233)", "sequence (Q13233 whole entry, the tested form may be a part)": "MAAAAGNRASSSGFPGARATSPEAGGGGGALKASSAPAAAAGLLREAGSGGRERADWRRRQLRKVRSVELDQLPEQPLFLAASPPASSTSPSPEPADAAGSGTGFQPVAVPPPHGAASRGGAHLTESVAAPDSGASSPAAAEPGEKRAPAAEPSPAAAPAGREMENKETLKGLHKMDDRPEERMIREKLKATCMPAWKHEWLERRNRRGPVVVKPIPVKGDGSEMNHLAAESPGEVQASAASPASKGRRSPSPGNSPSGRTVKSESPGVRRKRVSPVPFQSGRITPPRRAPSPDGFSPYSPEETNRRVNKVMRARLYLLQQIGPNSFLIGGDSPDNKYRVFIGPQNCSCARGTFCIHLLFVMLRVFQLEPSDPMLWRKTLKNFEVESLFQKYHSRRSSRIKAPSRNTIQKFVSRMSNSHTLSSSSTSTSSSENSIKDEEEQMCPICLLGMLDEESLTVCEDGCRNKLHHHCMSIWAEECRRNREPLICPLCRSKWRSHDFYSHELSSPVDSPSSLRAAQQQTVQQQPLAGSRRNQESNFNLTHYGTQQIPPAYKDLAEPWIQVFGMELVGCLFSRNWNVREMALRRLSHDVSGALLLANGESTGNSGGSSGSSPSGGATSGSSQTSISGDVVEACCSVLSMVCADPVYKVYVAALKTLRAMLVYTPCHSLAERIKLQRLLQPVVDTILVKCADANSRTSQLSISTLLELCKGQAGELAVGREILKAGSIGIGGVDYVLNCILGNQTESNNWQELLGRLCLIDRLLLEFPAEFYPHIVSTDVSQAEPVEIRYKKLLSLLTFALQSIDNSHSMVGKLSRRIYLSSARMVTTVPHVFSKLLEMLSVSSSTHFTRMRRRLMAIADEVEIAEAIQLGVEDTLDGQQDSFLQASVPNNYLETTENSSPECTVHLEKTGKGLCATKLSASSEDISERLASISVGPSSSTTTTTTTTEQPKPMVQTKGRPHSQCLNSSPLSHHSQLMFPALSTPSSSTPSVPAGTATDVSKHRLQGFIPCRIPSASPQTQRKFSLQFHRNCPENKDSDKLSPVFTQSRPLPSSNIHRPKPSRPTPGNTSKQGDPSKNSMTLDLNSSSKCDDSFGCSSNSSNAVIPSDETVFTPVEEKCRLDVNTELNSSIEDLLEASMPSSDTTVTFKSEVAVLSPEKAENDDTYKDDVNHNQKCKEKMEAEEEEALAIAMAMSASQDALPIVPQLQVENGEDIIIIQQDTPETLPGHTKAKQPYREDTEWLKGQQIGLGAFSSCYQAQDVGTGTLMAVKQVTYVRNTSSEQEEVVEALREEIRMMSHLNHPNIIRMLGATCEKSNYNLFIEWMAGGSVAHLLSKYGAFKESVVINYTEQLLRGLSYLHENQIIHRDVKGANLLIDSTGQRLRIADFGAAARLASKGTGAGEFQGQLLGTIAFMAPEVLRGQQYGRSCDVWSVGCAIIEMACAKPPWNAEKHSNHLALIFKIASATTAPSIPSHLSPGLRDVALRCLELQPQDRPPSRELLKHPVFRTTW", "assay": "Binding affinity to wild-type human partial length MAP3K1 (L1202 to W1512 residues) expressed in mammalian expression system assessed as residual binding level at 1 uM by Kinomescan method relative to control", "method_in_brief": "as §2"}, "[14]": {"tested_on": "Epidermal growth factor receptor (Homo sapiens), P00533 [UNDEFINED MUTATION]", "assay": "Binding affinity to human partial length EGFR L747-E749del/A750P mutant expressed in bacterial expression system assessed as residual binding level at 1 uM by Kinomescan method relative to control", "method_in_brief": "as §3"}, "[15]": {"target": "Cyclin-dependent kinase-like 2 (Homo sapiens) (UniProt Q92772)", "assay": "Binding affinity to wild-type human partial length CDKL2 (M1 to D327 residues) expressed in bacterial expression system assessed as residual binding level at 1 uM by Kinomescan method relative to control"}, "[16]": {"tested_on": "eIF-2-alpha kinase GCN2 (Homo sapiens), Q9P2K8 [S808G]", "assay": "Binding affinity to wild-type human partial length GCN2 kinase domain 2 (R585 to T1018 residues) S808G mutant expressed in bacterial expression system assessed as residual binding level at 1 uM by Kinomescan method relative to control"}, "[17]": {"target": "Dual specificity protein kinase CLK2 (Homo sapiens) (UniProt P49760)", "assay": "Binding affinity to wild-type human partial length CLK2 (D144 to R498 residues) expressed in bacterial expression system assessed as residual binding level at 1 uM by Kinomescan method relative to control"}, "[18]": {"target": "Protein kinase C epsilon type (Homo sapiens) (UniProt Q02156)", "assay": "Binding affinity to wild-type human partial length PRKCE (A378 to P737 residues) expressed in mammalian expression system assessed as residual binding level at 1 uM by Kinomescan method relative to control"}, "[19]": {"target": "Serine/threonine-protein kinase MARK2 (Homo sapiens) (UniProt Q7KZI7)", "sequence (Q7KZI7 whole entry, the tested form may be a part)": "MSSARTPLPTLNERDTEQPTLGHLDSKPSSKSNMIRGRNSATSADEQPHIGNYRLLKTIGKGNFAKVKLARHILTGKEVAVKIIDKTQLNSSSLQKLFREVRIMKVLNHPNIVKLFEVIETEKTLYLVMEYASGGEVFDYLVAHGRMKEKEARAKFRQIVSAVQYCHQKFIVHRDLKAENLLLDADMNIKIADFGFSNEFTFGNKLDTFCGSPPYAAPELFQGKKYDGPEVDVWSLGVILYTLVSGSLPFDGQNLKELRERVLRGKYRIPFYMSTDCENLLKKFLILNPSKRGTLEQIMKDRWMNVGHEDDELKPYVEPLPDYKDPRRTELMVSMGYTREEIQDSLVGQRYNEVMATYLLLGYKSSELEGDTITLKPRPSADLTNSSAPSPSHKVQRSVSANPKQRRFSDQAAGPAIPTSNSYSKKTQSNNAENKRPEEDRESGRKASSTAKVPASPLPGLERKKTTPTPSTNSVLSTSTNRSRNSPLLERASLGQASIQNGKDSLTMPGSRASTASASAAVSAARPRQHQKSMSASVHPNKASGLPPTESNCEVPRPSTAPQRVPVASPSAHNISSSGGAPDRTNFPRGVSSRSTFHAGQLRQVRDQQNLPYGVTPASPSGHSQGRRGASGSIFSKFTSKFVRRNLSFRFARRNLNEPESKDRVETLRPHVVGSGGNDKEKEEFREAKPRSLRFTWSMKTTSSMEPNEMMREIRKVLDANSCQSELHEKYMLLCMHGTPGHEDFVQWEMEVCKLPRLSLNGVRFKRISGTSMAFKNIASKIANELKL", "assay": "Binding affinity to wild-type human partial length MARK2 (M1 to R450 residues) expressed in bacterial expression system assessed as residual binding level at 1 uM by Kinomescan method relative to control"}, "[20]": {"target": "BMP-2-inducible protein kinase (Homo sapiens) (UniProt Q9NSY1)", "sequence (Q9NSY1 whole entry, looked up, the tested form may be a part)": "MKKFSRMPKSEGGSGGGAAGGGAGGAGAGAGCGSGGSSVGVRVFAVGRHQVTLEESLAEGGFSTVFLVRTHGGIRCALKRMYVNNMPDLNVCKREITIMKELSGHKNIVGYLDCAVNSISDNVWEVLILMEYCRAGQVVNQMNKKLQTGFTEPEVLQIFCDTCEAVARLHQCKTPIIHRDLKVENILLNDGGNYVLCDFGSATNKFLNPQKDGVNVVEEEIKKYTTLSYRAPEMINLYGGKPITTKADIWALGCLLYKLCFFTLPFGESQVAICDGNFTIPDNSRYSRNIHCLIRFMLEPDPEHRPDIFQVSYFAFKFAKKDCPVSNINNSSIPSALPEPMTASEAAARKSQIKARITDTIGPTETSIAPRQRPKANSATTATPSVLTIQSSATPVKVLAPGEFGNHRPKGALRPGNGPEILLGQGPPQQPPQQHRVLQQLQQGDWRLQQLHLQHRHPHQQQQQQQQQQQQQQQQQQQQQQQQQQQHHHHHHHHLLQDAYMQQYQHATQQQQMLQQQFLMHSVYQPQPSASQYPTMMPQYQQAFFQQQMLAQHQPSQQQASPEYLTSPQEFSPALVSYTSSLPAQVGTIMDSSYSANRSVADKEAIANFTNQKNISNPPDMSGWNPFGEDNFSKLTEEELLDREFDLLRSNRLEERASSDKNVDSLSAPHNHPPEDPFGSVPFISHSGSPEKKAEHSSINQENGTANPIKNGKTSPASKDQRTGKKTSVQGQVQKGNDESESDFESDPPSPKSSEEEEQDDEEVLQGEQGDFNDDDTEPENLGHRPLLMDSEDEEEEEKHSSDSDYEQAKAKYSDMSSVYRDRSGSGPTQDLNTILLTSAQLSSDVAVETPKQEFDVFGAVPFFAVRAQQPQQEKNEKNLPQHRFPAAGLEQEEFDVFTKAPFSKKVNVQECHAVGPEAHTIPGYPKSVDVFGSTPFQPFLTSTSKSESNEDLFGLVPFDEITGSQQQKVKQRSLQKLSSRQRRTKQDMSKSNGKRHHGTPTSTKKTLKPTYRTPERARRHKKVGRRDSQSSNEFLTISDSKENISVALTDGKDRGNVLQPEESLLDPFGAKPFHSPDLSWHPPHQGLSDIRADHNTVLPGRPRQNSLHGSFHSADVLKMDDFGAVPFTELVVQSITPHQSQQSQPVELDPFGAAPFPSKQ", "assay": "Binding affinity to wild-type human partial length BIKE (S34 to N329 residues) expressed in bacterial expression system assessed as residual binding level at 1 uM by Kinomescan method relative to control", "method_in_brief": "(§4)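 KinomeScan, an active site-directed competition binding panel of 468 kinases. The test compound was at 1 μM. The readout is remaining kinase binding as a percentage of the DMSO control. Scores above 35% were treated as weak binding and not listed.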"}, "[21]": {"target": "Dual specificity mitogen-activated protein kinase kinase 2 (Homo sapiens) (UniProt P36507)", "sequence (P36507 whole entry, the tested form may be a part)": "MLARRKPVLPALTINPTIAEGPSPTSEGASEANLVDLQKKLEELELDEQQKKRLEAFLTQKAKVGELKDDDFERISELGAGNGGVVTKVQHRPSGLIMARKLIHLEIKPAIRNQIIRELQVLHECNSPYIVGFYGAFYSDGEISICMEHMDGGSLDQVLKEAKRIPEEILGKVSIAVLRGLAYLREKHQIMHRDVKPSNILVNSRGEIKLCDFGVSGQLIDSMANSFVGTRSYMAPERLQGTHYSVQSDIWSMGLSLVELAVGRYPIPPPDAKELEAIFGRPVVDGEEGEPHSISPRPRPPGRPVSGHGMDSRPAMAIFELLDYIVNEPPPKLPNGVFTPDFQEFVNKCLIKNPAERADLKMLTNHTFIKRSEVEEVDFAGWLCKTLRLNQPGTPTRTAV", "assay": "Binding affinity to wild-type human full length MEK2 (M1 to V400 residues) expressed in mammalian expression system assessed as residual binding level at 1 uM by Kinomescan method relative to control", "method_in_brief": "as §4"}, "[22]": {"target": "Mitogen-activated protein kinase 11 (Homo sapiens) (UniProt Q15759)", "assay": "Binding affinity to wild-type human full length p38-beta (M1 to Q364 residues) expressed in bacterial expression system assessed as residual binding level at 1 uM by Kinomescan method relative to control", "method_in_brief": "as §4"}}, "data": [{"smiles": "C=CC(=O)Nc1ccccc1Nc1nc(Nc2ccc(N3CCN(C)CC3)cc2)ncc1C(=O)Nc1c(C)cccc1Cl", "values": [{"measurement": "Activity", "setting": "[1]", "result": 100, "unit": "%"}, {"measurement": "Activity", "setting": "[2]", "result": 78, "unit": "%"}, {"measurement": "Activity", "setting": "[3]", "result": 100, "unit": "%"}, {"measurement": "Activity", "setting": "[4]", "result": 0.7, "unit": "%"}, {"measurement": "Activity", "setting": "[5]", "result": 100, "unit": "%"}, {"measurement": "Activity", "setting": "[6]", "result": 100, "unit": "%"}, {"measurement": "Activity", "setting": "[7]", "result": 99, "unit": "%"}, {"measurement": "Activity", "setting": "[8]", "result": 62, "unit": "%"}, {"measurement": "Activity", "setting": "[9]", "result": 100, "unit": "%"}, {"measurement": "Activity", "setting": "[10]", "result": 100, "unit": "%"}, {"measurement": "Activity", "setting": "[11]", "result": 100, "unit": "%"}, {"measurement": "IC50", "setting": "[12]", "result": 8.34, "unit": "µM"}, {"measurement": "Activity", "setting": "[13]", "result": 99, "unit": "%"}, {"measurement": "Activity", "setting": "[14]", "result": 66, "unit": "%"}, {"measurement": "Activity", "setting": "[15]", "result": 100, "unit": "%"}, {"measurement": "Activity", "setting": "[16]", "result": 87, "unit": "%"}, {"measurement": "Activity", "setting": "[17]", "result": 100, "unit": "%"}, {"measurement": "Activity", "setting": "[18]", "result": 100, "unit": "%"}, {"measurement": "Activity", "setting": "[19]", "result": 100, "unit": "%"}, {"measurement": "Activity", "setting": "[20]", "result": 94, "unit": "%"}, {"measurement": "Activity", "setting": "[21]", "result": 93, "unit": "%"}, {"measurement": "Activity", "setting": "[22]", "result": 98, "unit": "%"}]}]}
